Experiments:
H4K20me1 = assay: Peptide microarray, chromodomain binding to H4K20me1; design: species or system human; conditions: no dsDNA in binding buffer
How it was run: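 Custom array of 467 unmodified and modified peptides (synthesized, desalted, mass-spec checked), each spotted in triplicate on glass slides. Chromodomain proteins were bound to the printed array and analyzed by a previously described protocol. The CBX1 mutant chromodomain was instead screened on a commercial modified-histone peptide array.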

[1] = test system: methylated H3K9 and H3K27 peptides; assay: Peptide microarray, chromodomain binding profile; design: species or system human; conditions: cluster 3 = H3K9 peptides with different PTMs
How it was run: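 Array of 467 unmodified and modified peptides (desalted, mass-spectrometry checked) printed in triplicate spots on glass slides and probed with chromodomain proteins. Signal intensities converted to z scores per chromodomain using all its intensities: z = (x − mean)/SD. Hierarchical clustering grouped chromodomains into three categories and peptides into six clusters by binding preference.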

- interaction with H4K20me1 (in words) (H4K20me1): did not show interaction with this mark
B1: MS3L1: MS3L1 chromodomain, cloned sequence 29-94 (protein, UniProt Q8N5Y2 29-94, looked up, fragment)
chain: VLYDAKIVDVIVGKDEKGRKIPEYLIHFNGWNRSWDRWAAEDHVLRDTDENRRLQRKLARKAVARL
modifications: chromodomain
- interaction with peptide cluster 3 (in words) [1]: lacked significant interaction with cluster 3

Reference: paper PMC6221542 (Science Advances, 2018)
